Calls of active or inactive are those of the source. The calls are words filed in the database; no cut-off is given here.
What was measured:
Plasmodium falciparum [1] = test: Antimalarial activity against tightly synchronized Plasmodium falciparum K1 assessed as parasite stage accumulation index at schizonts stages at 10 uM treated at 18 hrs post-invasion for continuous duration of 36 hrs by automated image mining based cytological profiling assay; type: functional
Summary of the method: (§1)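 Tightly synchronized cultures exposed to 10 µM final from 6 hpi (early ring), 18 hpi (late ring) or 30 hpi (mid-trophozoite) for a continuous 36 h. Erythrocytes stained with WGA-AlexaFluor 488, parasite nuclei with DAPI, functional mitochondria with Mitotracker Red CMXRos. Stages (early rings, late rings, trophozoites, schizonts) classified by nuclear spot number and size. Viable parasitaemia and stage accumulation index obtained by automated image analysis.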

Plasmodium falciparum [2] = test: Antimalarial activity against tightly synchronized Plasmodium falciparum K1 assessed as parasite stage accumulation index at trophozoites stages at 10 uM treated at 30 hrs post-invasion for continuous duration of 36 hrs by automated image mining based cytological profiling assay; type: functional; summary of the method: as §1
Plasmodium falciparum [3] = test: Antimalarial activity against tightly synchronized Plasmodium falciparum K1 assessed as parasite stage accumulation index at schizonts stages at 10 uM treated at 30 hrs post-invasion for continuous duration of 36 hrs by automated image mining based cytological profiling assay; type: functional; summary of the method: as §1
Plasmodium falciparum [4] = test: Antimalarial activity against Plasmodium falciparum K1 assessed as reduction in parasite stage accumulation index at 10 uM treated at 42 hrs post-invasion for 24 hrs by automated image mining based cytological profiling assay; type: functional, organism-based
Summary of the method: (§2)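 Tightly synchronized cultures exposed from the 42 hpi mid-schizont point for 24 h to 10 µM final. Host cells stained with wheat germ agglutinin-AlexaFluor 488, parasite nuclei with DAPI and live-parasite mitochondria with Mitotracker Red CMXRos. Infected and viable parasitaemia and stage proportions quantified by automated image mining. Stage accumulation indices and parasitaemia reduction index derived.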

Plasmodium falciparum [5] = test: Antimalarial activity against Plasmodium falciparum HB3 assessed as reduction in parasite stage accumulation index at 10 uM treated at 42 hrs post-invasion for 24 hrs by automated image mining based cytological profiling assay; type: functional; summary of the method: as §2
Plasmodium falciparum [6] = test: Antimalarial activity against Plasmodium falciparum W2 assessed as reduction in parasite stage accumulation index at 10 uM treated at 42 hrs post-invasion for 24 hrs by automated image mining based cytological profiling assay; type: functional, organism-based; summary of the method: as §2
Plasmodium falciparum [7] = test: Antimalarial activity against Plasmodium falciparum K1 assessed as increase in schizonts parasite stage accumulation index at 10 uM treated at 42 hrs post-invasion for 24 hrs by automated image mining based cytological profiling assay; type: functional, organism-based; summary of the method: as §2
Plasmodium falciparum [8] = test: Antimalarial activity against Plasmodium falciparum HB3 assessed as increase in schizonts parasite stage accumulation index at 10 uM treated at 42 hrs post-invasion for 24 hrs by automated image mining based cytological profiling assay; type: functional; summary of the method: as §2
Plasmodium falciparum [9] = test: Antimalarial activity against Plasmodium falciparum W2 assessed as increase in schizonts parasite stage accumulation index at 10 uM treated at 42 hrs post-invasion for 24 hrs by automated image mining based cytological profiling assay; type: functional, organism-based; summary of the method: as §2
Plasmodium falciparum [10] = test: Antimalarial activity against tightly synchronized Plasmodium falciparum HB3 assessed as parasite stage accumulation index at early ring stages at 10 uM treated at 6 hrs post-invasion for continuous duration of 36 hrs by automated image mining based cytological profiling assay; type: functional
Plasmodium falciparum [11] = test: Antimalarial activity against tightly synchronized Plasmodium falciparum HB3 assessed as parasite stage accumulation index at late ring stages at 10 uM treated at 6 hrs post-invasion for continuous duration of 36 hrs by automated image mining based cytological profiling assay; type: functional; summary of the method: as §1
Plasmodium falciparum [12] = test: Antimalarial activity against tightly synchronized Plasmodium falciparum HB3 assessed as parasite stage accumulation index at trophozoites stages at 10 uM treated at 6 hrs post-invasion for continuous duration of 36 hrs by automated image mining based cytological profiling assay; type: functional; summary of the method: as §1
Plasmodium falciparum [13] = test: Antimalarial activity against tightly synchronized Plasmodium falciparum HB3 assessed as parasite stage accumulation index at schizonts stages at 10 uM treated at 6 hrs post-invasion for continuous duration of 36 hrs by automated image mining based cytological profiling assay; type: functional; summary of the method: as §1
Plasmodium falciparum [14] = test: Antimalarial activity against tightly synchronized Plasmodium falciparum HB3 assessed as parasite stage accumulation index at late ring stages at 10 uM treated at 18 hrs post-invasion for continuous duration of 36 hrs by automated image mining based cytological profiling assay; type: functional; summary of the method: as §1
Plasmodium falciparum [15] = test: Antimalarial activity against tightly synchronized Plasmodium falciparum HB3 assessed as parasite stage accumulation index at trophozoites stages at 10 uM treated at 18 hrs post-invasion for continuous duration of 36 hrs by automated image mining based cytological profiling assay; type: functional; summary of the method: as §1
Plasmodium falciparum [16] = test: Antimalarial activity against tightly synchronized Plasmodium falciparum HB3 assessed as parasite stage accumulation index at schizonts stages at 10 uM treated at 18 hrs post-invasion for continuous duration of 36 hrs by automated image mining based cytological profiling assay; type: functional; summary of the method: as §1
Plasmodium falciparum [17] = test: Antimalarial activity against tightly synchronized Plasmodium falciparum HB3 assessed as parasite stage accumulation index at trophozoites stages at 10 uM treated at 30 hrs post-invasion for continuous duration of 36 hrs by automated image mining based cytological profiling assay; type: functional
Plasmodium falciparum [18] = test: Antimalarial activity against tightly synchronized Plasmodium falciparum HB3 assessed as parasite stage accumulation index at schizonts stages at 10 uM treated at 30 hrs post-invasion for continuous duration of 36 hrs by automated image mining based cytological profiling assay; type: functional
Plasmodium falciparum [19] = test: Antimalarial activity against tightly synchronized Plasmodium falciparum W2 assessed as parasite stage accumulation index at early ring stages at 10 uM treated at 6 hrs post-invasion for continuous duration of 36 hrs by automated image mining based cytological profiling assay; type: functional; summary of the method: as §1
Plasmodium falciparum [20] = test: Antimalarial activity against tightly synchronized Plasmodium falciparum W2 assessed as parasite stage accumulation index at late ring stages at 10 uM treated at 6 hrs post-invasion for continuous duration of 36 hrs by automated image mining based cytological profiling assay; type: functional
Plasmodium falciparum [21] = test: Antimalarial activity against tightly synchronized Plasmodium falciparum W2 assessed as parasite stage accumulation index at trophozoites stages at 10 uM treated at 6 hrs post-invasion for continuous duration of 36 hrs by automated image mining based cytological profiling assay; type: functional
Plasmodium falciparum [22] = test: Antimalarial activity against tightly synchronized Plasmodium falciparum W2 assessed as parasite stage accumulation index at schizonts stages at 10 uM treated at 6 hrs post-invasion for continuous duration of 36 hrs by automated image mining based cytological profiling assay; type: functional; summary of the method: as §1
Plasmodium falciparum [23] = test: Antimalarial activity against tightly synchronized Plasmodium falciparum W2 assessed as parasite stage accumulation index at late ring stages at 10 uM treated at 18 hrs post-invasion for continuous duration of 36 hrs by automated image mining based cytological profiling assay; type: functional; summary of the method: as §1
Plasmodium falciparum [24] = test: Antimalarial activity against tightly synchronized Plasmodium falciparum W2 assessed as parasite stage accumulation index at trophozoites stages at 10 uM treated at 18 hrs post-invasion for continuous duration of 36 hrs by automated image mining based cytological profiling assay; type: functional
Plasmodium falciparum [25] = test: Antimalarial activity against tightly synchronized Plasmodium falciparum W2 assessed as parasite stage accumulation index at schizonts stages at 10 uM treated at 18 hrs post-invasion for continuous duration of 36 hrs by automated image mining based cytological profiling assay; type: functional
Plasmodium falciparum [26] = test: Antimalarial activity against tightly synchronized Plasmodium falciparum W2 assessed as parasite stage accumulation index at trophozoites stages at 10 uM treated at 30 hrs post-invasion for continuous duration of 36 hrs by automated image mining based cytological profiling assay; type: functional; summary of the method: as §1
Plasmodium falciparum [27] = test: Antimalarial activity against tightly synchronized Plasmodium falciparum W2 assessed as parasite stage accumulation index at schizonts stages at 10 uM treated at 30 hrs post-invasion for continuous duration of 36 hrs by automated image mining based cytological profiling assay; type: functional
Plasmodium falciparum [28] = test: Antimalarial activity against tightly synchronized Plasmodium falciparum K1 assessed as parasite stage accumulation index at early ring stages at 10 uM treated at 6 hrs post-invasion for continuous duration of 36 hrs by automated image mining based cytological profiling assay; type: functional; summary of the method: as §1
Plasmodium falciparum [29] = test: Antimalarial activity against tightly synchronized Plasmodium falciparum K1 assessed as parasite stage accumulation index at late ring stages at 10 uM treated at 6 hrs post-invasion for continuous duration of 36 hrs by automated image mining based cytological profiling assay; type: functional
Plasmodium falciparum [30] = test: Antimalarial activity against tightly synchronized Plasmodium falciparum K1 assessed as parasite stage accumulation index at trophozoites stages at 10 uM treated at 6 hrs post-invasion for continuous duration of 36 hrs by automated image mining based cytological profiling assay; type: functional
Plasmodium falciparum [31] = test: Antimalarial activity against tightly synchronized Plasmodium falciparum K1 assessed as parasite stage accumulation index at schizonts stages at 10 uM treated at 6 hrs post-invasion for continuous duration of 36 hrs by automated image mining based cytological profiling assay; type: functional; summary of the method: as §1
Plasmodium falciparum [32] = test: Antimalarial activity against tightly synchronized Plasmodium falciparum K1 assessed as parasite stage accumulation index at late ring stages at 10 uM treated at 18 hrs post-invasion for continuous duration of 36 hrs by automated image mining based cytological profiling assay; type: functional; summary of the method: as §1
Plasmodium falciparum [33] = test: Antimalarial activity against tightly synchronized Plasmodium falciparum K1 assessed as parasite stage accumulation index at trophozoites stages at 10 uM treated at 18 hrs post-invasion for continuous duration of 36 hrs by automated image mining based cytological profiling assay; type: functional; summary of the method: as §1
Plasmodium falciparum [34] = test: Antimalarial activity against Plasmodium falciparum K1 assessed as reduction in culture parasitaemia level at 10 uM treated at 42 hrs post-invasion for 24 hrs by automated image mining based cytological profiling assay; type: functional, organism-based; summary of the method: as §2
Plasmodium falciparum [35] = test: Antimalarial activity against Plasmodium falciparum HB3 assessed as reduction in culture parasitaemia level at 10 uM treated at 42 hrs post-invasion for 24 hrs by automated image mining based cytological profiling assay; type: functional; summary of the method: as §2
Plasmodium falciparum [36] = test: Antimalarial activity against Plasmodium falciparum W2 assessed as reduction in culture parasitaemia level at 10 uM treated at 42 hrs post-invasion for 24 hrs by automated image mining based cytological profiling assay; type: functional, organism-based; summary of the method: as §2
[37] = Cytotoxicity against human HepG2 cells after 48 hrs by resazurin based assay; type: cell-based
Summary of the method: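 Cells grown in DMEM with 10% FBS and 1% antibiotic-antimycotic at 37 °C, 5% CO2. Viability read by resazurin reduction. CC50 derived; amphotericin B used as positive cytotoxicity control.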

SMILES	Activity (Plasmodium falciparum [1])	Activity (Plasmodium falciparum [2])	Activity (Plasmodium falciparum [3])	inhibition (Plasmodium falciparum [4])	inhibition (Plasmodium falciparum [5])	inhibition (Plasmodium falciparum [6])	inhibition (Plasmodium falciparum [7])	inhibition (Plasmodium falciparum [8])	inhibition (Plasmodium falciparum [9])	Activity (Plasmodium falciparum [10])	Activity (Plasmodium falciparum [11])	Activity (Plasmodium falciparum [12])	Activity (Plasmodium falciparum [13])	Activity (Plasmodium falciparum [14])	Activity (Plasmodium falciparum [15])	Activity (Plasmodium falciparum [16])	Activity (Plasmodium falciparum [17])	Activity (Plasmodium falciparum [18])	Activity (Plasmodium falciparum [19])	Activity (Plasmodium falciparum [20])	other results
CC(C)C[C@H](NC(=O)[C@H]1O[C@@H]1C(=O)O)C(=O)NCCCCN=C(N)N [E-64]	2.11	0.5	2.07	Active	Active	Active	Active	Active	Active	3.15	1.15	1.32	0.45	0.8	1.33	2.05	1.06	3.85	1.78	0.91	Activity (Plasmodium falciparum [21]): 1.4; Activity (Plasmodium falciparum [22]): 1.2; Activity (Plasmodium falciparum [23]): 0.76; Activity (Plasmodium falciparum [24]): 1.22; Activity (Plasmodium falciparum [25]): 2.1; Activity (Plasmodium falciparum [26]): 1.44; Activity (Plasmodium falciparum [27]): 3; Activity (Plasmodium falciparum [28]): 1.69; Activity (Plasmodium falciparum [29]): 0.67; Activity (Plasmodium falciparum [30]): 1.25; Activity (Plasmodium falciparum [31]): 0.55; Activity (Plasmodium falciparum [32]): 0.39; Activity (Plasmodium falciparum [33]): 1.45
CC(=O)N[C@@H]1[C@@H](O)[C@H](O)[C@@H](CO)O[C@H]1O [N-ACETYLGLUCOSAMINE]	0.64	0.96	1.04	Active	Active	Active	inactive	inactive	inactive	1.4	2.14	0.78	0.29	1	1.06	0.51	0.87	0.7	1.52	0.88	inhibition (Plasmodium falciparum [34]): Active; inhibition (Plasmodium falciparum [35]): Active; inhibition (Plasmodium falciparum [36]): Active; Activity (Plasmodium falciparum [21]): 0.92; Activity (Plasmodium falciparum [22]): 0.54; Activity (Plasmodium falciparum [23]): 0.83; Activity (Plasmodium falciparum [24]): 1.12; Activity (Plasmodium falciparum [25]): 1.08; Activity (Plasmodium falciparum [26]): 0.34; Activity (Plasmodium falciparum [27]): 1.4; Activity (Plasmodium falciparum [28]): 1.33; Activity (Plasmodium falciparum [29]): 1.32; Activity (Plasmodium falciparum [30]): 0.8; Activity (Plasmodium falciparum [31]): 0.66; Activity (Plasmodium falciparum [32]): 0.86; Activity (Plasmodium falciparum [33]): 1.18
C[C@@H]1[C@H](O)[C@@H](C)/C=C/C=C/C=C/C=C/C=C/C=C/C=C/[C@H](O[C@@H]2O[C@H](C)[C@@H](O)[C@H](N)[C@@H]2O)C[C@@H]2O[C@](O)(C[C@@H](O)C[C@@H](O)[C@H](O)CC[C@@H](O)C[C@@H](O)CC(=O)O[C@H]1C)C[C@H](O)[C@H]2C(=O)O [AMPHOTERICIN B]																					CC50 at 48 h [37]: 40 µM
